Experimental data published in ChEMBL document CHEMBL4270630.

What was measured:
[1] = tested on: Human coronavirus 229E; experiment: Antiviral activity against Human coronavirus 229E infected in HEL299 cells assessed as reduction in virus induced cytopathic effect after 5 days by microscopic method; type: functional, organism-based; settings: HEL 299, 120 h
Outline: (§1)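 Confluent HEL 299 cells in medium with 2% FCS were exposed to HCoV-229E (100 CCID50/well) together with compounds and held for 5 days at 35 °C. EC50 (CPE reduction) and MCC (minimal morphology change) were determined by microscopy. SI is MCC/EC50.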

[2] = tested on: Influenza A virus; experiment: Antiviral activity against Influenza A virus A/Virginia/ATCC3/2009(H1N1pdm) infected in MDCK cells after 3 days by MTS assay; type: functional, organism-based, Influenza A virus (A/Virginia/03/2009(H1N1)); settings: 72 h
Outline: (§2)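 Semi-confluent MDCK cells were infected at an MOI of 0.0004 PFU/cell in Ultra-MDCK infection medium with 2 μg/mL TPCK-trypsin, together with compounds. After 3 days at 35 °C, CPE was scored by microscopy and confirmed by MTS formazan viability. EC50 is the concentration giving 50% inhibition of virus-induced CPE. Values are means of two to five independent tests.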

[3] = tested on: MDCK; experiment: Cytotoxicity against MDCK cells assessed as reduction in cell viability after 3 days by MTS assay; type: cell-based, Canis lupus familiaris; settings: dog, mdck, 72 h
[4] = tested on: Influenza A virus; experiment: Antiviral activity against Influenza A virus A/PR/8/34(H1N1) infected in MDCK cells after 3 days by MTS assay; type: functional, organism-based, A/Puerto Rico/8/1934(H1N1); settings: Influenza A virus, A/Puerto Rico/8/1934(H1N1), MDCK, 72 h; outline: as §2
[5] = Cytotoxicity against HEL299 cells assessed as changes in cell morphology after 5 days by microscopic method; type: cell-based, HEL 299; settings: human; outline: as §1
[6] = tested on: H3N2 subtype; experiment: Antiviral activity against Influenza A virus A/HK/7/87(H3N2) infected in MDCK cells after 3 days by MTS assay; type: functional, organism-based; settings: A/Hong Kong/7/1987(H3N2), 72 h; outline: as §2
[7] = tested on: Human coronavirus 229E; experiment: Antiviral activity against Human coronavirus 229E infected in human A549 cells assessed as reduction in virus RNA level after 3 days by qRT-PCR method; type: functional; settings: A549, 72 h
Outline: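 Confluent A549 cells were infected with HCoV-229E in 2% FCS medium with compounds present. The inoculum was removed at 1 h and compounds were kept on at 35 °C. Supernatants were harvested at day 3, lysed at 75 °C for 10 min, and viral genome copies counted by one-step qRT-PCR.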

[8] = tested on: Influenza A virus; experiment: Antiviral activity against Influenza A virus A/PR/8/34(H1N1) infected in MDCK cells assessed as reduction in virus-induced cytopathic effect after 3 days by microscopic method; type: functional, organism-based, A/Puerto Rico/8/1934(H1N1); settings: Influenza A virus, A/Puerto Rico/8/1934(H1N1), MDCK, 72 h; outline: as §2
[9] = Cytotoxicity against human A549 cells assessed as changes in cell morphology after 3 days by microscopic method; type: cell-based
Outline: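 Mock-infected A549 cells were incubated with compounds for 3 days. MCC is the concentration causing minimal change in cell morphology by microscopy.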

[10] = Cytotoxicity against MDCK cells assessed as alteration in cell morphology after 3 days by microscopic method; type: cell-based, Canis lupus familiaris; settings: dog
Outline: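 Mock-infected MDCK cells were treated with compounds in parallel with the antiviral assay, 3 days at 35 °C. MCC is the concentration causing minimal change in cell morphology by microscopy. CC50 is the 50% cytotoxic concentration by MTS formazan viability assay.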

[11] = tested on: H3N2 subtype; experiment: Antiviral activity against Influenza A virus A/HK/7/87(H3N2) infected in MDCK cells assessed as reduction in virus-induced cytopathic effect after 3 days by microscopic method; type: functional, organism-based; settings: A/Hong Kong/7/1987(H3N2), 72 h; outline: as §2
[12] = tested on: Influenza B virus; experiment: Antiviral activity against Influenza B virus B/Ned/537/05 infected in MDCK cells assessed as reduction in virus-induced cytopathic effect after 3 days by microscopic method; type: functional, organism-based; settings: B/Ned/537/05, MDCK, 72 h
Outline: (§3)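 Semi-confluent MDCK cells were infected at an MOI of 0.0004 PFU/cell in Ultra-MDCK infection medium with 2 μg/mL TPCK-trypsin, together with compounds. After 3 days at 35 °C, CPE was scored by microscopy and confirmed by MTS formazan viability. Values are means of two to five independent tests.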

[13] = tested on: Influenza B virus; experiment: Antiviral activity against Influenza B virus B/Ned/537/05 infected in MDCK cells after 3 days by MTS assay; type: functional, organism-based; settings: B/Ned/537/05, MDCK, 72 h; outline: as §3
[14] = tested on: Influenza A virus; experiment: Antiviral activity against Influenza A virus A/Virginia/ATCC3/2009(H1N1pdm) infected in MDCK cells assessed as reduction in virus-induced cytopathic effect after 3 days by microscopic method; type: functional, organism-based, Influenza A virus (A/Virginia/03/2009(H1N1)); settings: 72 h; outline: as §2
[15] = tested on: Influenza B virus; experiment: Antiviral activity against Influenza B virus B/HK/05/72 infected in MDCK cells assessed as reduction in virus-induced cytopathic effect after 3 days by microscopic method; type: functional, organism-based; settings: B/Hong Kong/05/1972, MDCK, 72 h; outline: as §2
[16] = tested on: Influenza B virus; experiment: Antiviral activity against Influenza B virus B/HK/05/72 infected in MDCK cells after 3 days by MTS assay; type: functional, organism-based; settings: B/Hong Kong/05/1972, MDCK, 72 h; outline: as §2

SMILES	EC50 [1] [µM]	EC50 [2] [µM]	CC50 [3] [µM]	EC50 [4] [µM]	MCC at 120 h [5] [µM]	EC50 [6] [µM]	EC90 [7] [µM]	EC99 [7] [µM]	EC50 [8] [µM]	MCC at 72 h [9] [µM]	MCC at 72 h [10] [µM]	EC50 [11] [µM]	EC50 [12] [µM]	EC50 [13] [µM]	EC50 [14] [µM]	EC50 [15] [µM]	EC50 [16] [µM]
CCCCCCSC1=C(SCCCCCC)C(=O)N(CCOCCOCCOCCOCc2cn(C3C(=O)N[C@@H]4Cc5ccc(c(Cl)c5)Oc5cc6cc(c5O)Oc5ccc(cc5Cl)[C@@H](O[C@@H]5O[C@H](CO)[C@@H](O)[C@H](O)[C@H]5NC(C)=O)[C@H]5NC(=O)[C@H](NC(O)[C@@H]6NC(=O)[C@@H](NC4=O)c4cc(O)cc(c4)Oc4cc3ccc4O)c3ccc(O)c(c3)-c3c(O)cc(O)cc3[C@H](C(=O)O)NC5=O)nn2)C1=O (stereo partly specified)	5.4	6	65	3.5	≥ 20	2.9	7.6	21	2	> 50	20	2	1.8	3.6	2.7	–	–
CCCCSC1=C(SCCCC)C(=O)N(Cc2cn(C3C(=O)N[C@@H]4Cc5ccc(c(Cl)c5)Oc5cc6cc(c5O)Oc5ccc(cc5Cl)[C@@H](O[C@@H]5O[C@H](CO)[C@@H](O)[C@H](O)[C@H]5NC(C)=O)[C@H]5NC(=O)[C@H](NC(O)[C@@H]6NC(=O)[C@@H](NC4=O)c4cc(O)cc(c4)Oc4cc3ccc4O)c3ccc(O)c(c3)-c3c(O)cc(O)cc3[C@H](C(=O)O)NC5=O)nn2)C1=O (stereo partly specified)	5.4	7.4	28	3.2	≥ 20	4.9	5.9	11	2.1	> 50	20	> 100	2.5	3.5	9.8	–	–
CCCCCCCCOCc1cn(CCOCCOCCOCCOCc2cn([C@H]3C(=O)N[C@@H]4Cc5ccc(c(Cl)c5)Oc5cc6cc(c5O)Oc5ccc(cc5Cl)[C@@H](O[C@@H]5O[C@H](CO)[C@@H](O)[C@H](O)[C@H]5NC(C)=O)[C@H]5NC(=O)[C@H](NC(O)[C@@H]6NC(=O)[C@@H](NC4=O)c4cc(O)cc(c4)Oc4cc3ccc4O)c3ccc(O)c(c3)-c3c(O)cc(O)cc3[C@H](C(=O)O)NC5=O)nn2)nn1 (stereo partly specified)	8.9	> 100	19	> 100	100	> 100	23	30	> 100	> 50	20	> 100	> 100	> 100	> 100	–	–
CCCCSC1=C(SCCCC)C(=O)N([C@H]2C(=O)N[C@@H]3Cc4ccc(c(Cl)c4)Oc4cc5cc(c4O)Oc4ccc(cc4Cl)[C@@H](O[C@@H]4O[C@H](CO)[C@@H](O)[C@H](O)[C@H]4NC(C)=O)[C@H]4NC(=O)[C@H](NC(O)[C@@H]5NC(=O)[C@@H](NC3=O)c3cc(O)cc(c3)Oc3cc2ccc3O)c2ccc(O)c(c2)-c2c(O)cc(O)cc2[C@H](C(=O)O)NC4=O)C1=O (stereo partly specified)	5.4	2.6	8.6	> 100	≥ 20	> 100	4.1	10	> 100	50	4	> 100	> 100	> 100	2.9	–	–
O=C(N/C(=C\c1ccccc1)C(=O)N1CCC(O)(c2ccc(Br)cc2)CC1)c1ccccc1	–	–	–	–	–	–	11	15	–	≥ 50	–	–	–	–	–	–	–
CC(=O)N[C@H]1[C@H](O[C@@H]2c3ccc(c(Cl)c3)Oc3cc4cc(c3O)Oc3ccc(cc3Cl)C[C@H]3NC(=O)[C@H](NS(=O)(=O)c5cccc6c(N(C)C)cccc56)c5ccc(O)c(c5)Oc5cc(O)cc(c5)[C@H](NC3=O)C(=O)N[C@H]4C(O)N[C@H]3C(=O)N[C@H]2C(=O)N[C@@H](C(=O)O)c2cc(O)cc(O)c2-c2cc3ccc2O)O[C@H](CO)[C@@H](O)[C@@H]1O (stereo partly specified)	> 100	5.9	52	7	≥ 4	2.3	–	–	4.9	–	20	8.3	6.7	5.3	6.3	–	–
CC(=O)Nc1ccc(S(=O)(=O)N[C@H]2C(=O)N[C@@H]3Cc4ccc(c(Cl)c4)Oc4cc5cc(c4O)Oc4ccc(cc4Cl)[C@@H](O[C@@H]4O[C@H](CO)[C@@H](O)[C@H](O)[C@H]4NC(C)=O)[C@H]4NC(=O)[C@H](NC(O)[C@@H]5NC(=O)[C@@H](NC3=O)c3cc(O)cc(c3)Oc3cc2ccc3O)c2ccc(O)c(c2)-c2c(O)cc(O)cc2[C@H](C(=O)O)NC4=O)cc1 (stereo partly specified)	> 100	> 100	60	> 100	≥ 20	> 100	–	–	> 100	–	100	> 100	> 100	47	> 100	–	–
CC(=O)N[C@H]1[C@H](O[C@@H]2c3ccc(c(Cl)c3)Oc3cc4cc(c3O)Oc3ccc(cc3Cl)C[C@H]3NC(=O)[C@H](NS(=O)(=O)c5ccc(-c6ccccc6)cc5)c5ccc(O)c(c5)Oc5cc(O)cc(c5)[C@H](NC3=O)C(=O)N[C@H]4C(O)N[C@H]3C(=O)N[C@H]2C(=O)N[C@@H](C(=O)O)c2cc(O)cc(O)c2-c2cc3ccc2O)O[C@H](CO)[C@@H](O)[C@@H]1O (stereo partly specified)	> 100	2	15	1.7	4	1.6	–	–	1.8	–	11	1.5	1.8	2.4	2	–	–
CCCCOCc1cn(CCOCCOCCOCCOCc2cn([C@H]3C(=O)N[C@@H]4Cc5ccc(c(Cl)c5)Oc5cc6cc(c5O)Oc5ccc(cc5Cl)[C@@H](O[C@@H]5O[C@H](CO)[C@@H](O)[C@H](O)[C@H]5NC(C)=O)[C@H]5NC(=O)[C@H](NC(O)[C@@H]6NC(=O)[C@@H](NC4=O)c4cc(O)cc(c4)Oc4cc3ccc4O)c3ccc(O)c(c3)-c3c(O)cc(O)cc3[C@H](C(=O)O)NC5=O)nn2)nn1 (stereo partly specified)	≥ 100	47	> 100	51	≥ 100	31	–	–	> 100	–	100	> 100	> 100	28	> 100	–	–
CC(=O)N[C@H]1[C@H](O[C@@H]2c3ccc(c(Cl)c3)Oc3cc4cc(c3O)Oc3ccc(cc3Cl)C[C@H]3NC(=O)C(n5cc(CN6C(=O)C(SC[C@H]7O[C@@H]8OC(C)(C)O[C@@H]8[C@H]8OC(C)(C)O[C@H]87)=C(SC[C@H]7O[C@@H]8OC(C)(C)O[C@@H]8[C@H]8OC(C)(C)O[C@H]87)C6=O)nn5)c5ccc(O)c(c5)Oc5cc(O)cc(c5)[C@H](NC3=O)C(=O)N[C@H]4C(O)N[C@H]3C(=O)N[C@H]2C(=O)N[C@@H](C(=O)O)c2cc(O)cc(O)c2-c2cc3ccc2O)O[C@H](CO)[C@@H](O)[C@@H]1O (stereo partly specified)	–	> 100	18	> 100	–	> 100	–	–	> 100	–	20	> 100	–	–	> 100	> 100	> 100
